Results as given in ChEMBL document CHEMBL2407075, “Sulphonamido-quinoxalines: search for anticancer agent” (Eur J Med Chem, 2013).

What was measured:
Type in all cases: functional
[1] = tested on: UACC-62; experiment: Growth inhibition of human UACC62 cells assessed as cell growth at 10^-6 M after 48 hrs by sulforhodamine B assay; settings: UACC-62, 48 h, read-out: Activity
[2] = tested on: SR; experiment: Growth inhibition of human SR cells assessed as cell growth at 10^-4 M after 48 hrs by sulforhodamine B assay; settings: read-out: Activity
[3] = tested on: ACHN; experiment: Growth inhibition of human ACHN cells assessed as cell growth at 10^-4 M after 48 hrs by sulforhodamine B assay; settings: read-out: Activity
Outline: (§1)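 Five-dose NCI-60 run (0.01, 0.1, 1, 10 and 100 µM, as 10-fold dilutions from a DMSO stock made at 400× the top final level). Cells were grown in RPMI 1640 with 5% FBS and 2 mM glutamine and plated for 24 h. They were then exposed for 48 h at 37 °C and 5% CO2. TCA fixation was followed by SRB staining with A515 read-out. Percent growth was taken relative to time-zero and control plates.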

[4] = tested on: NCI-H322M; experiment: Growth inhibition of human NCI-H322M cells assessed as cell growth at 10^-8 M after 48 hrs by sulforhodamine B assay; settings: read-out: Activity
[5] = tested on: BT-549; experiment: Growth inhibition of human BT549 cells assessed as cell growth at 10^-7 M after 48 hrs by sulforhodamine B assay; settings: BT-549, 48 h, read-out: Activity; outline: as §1
[6] = Growth inhibition of human NCI-ADR-RES cells assessed as cell growth at 10^-5 M after 48 hrs by sulforhodamine B assay; settings: read-out: Activity
[7] = tested on: A549; experiment: Growth inhibition of human A549/ATCC cells after 48 hrs by sulforhodamine B assay; settings: A549, 48 h; for CC50: read-out: LC50 (the source's name)
Outline: (§2)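 Adherent cells in RPMI 1640 with 5% FBS and 2 mM L-glutamine were plated at 5000–40,000 cells/well and grown 24 h. Five concentrations (0.01–100 µM, DMSO stock) were added for 48 h at 37 °C. Cells were fixed with cold TCA (10% final) and stained with SRB, read at 515 nm. GI50 came from log concentration–growth curves against time-zero and control plates.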

[8] = tested on: NCI-H460; experiment: Growth inhibition of human NCI-H460 cells assessed as cell growth at 10^-5 M after 48 hrs by sulforhodamine B assay; settings: NCI-H460, 48 h, read-out: Activity
[9] = tested on: Malme-3M; experiment: Growth inhibition of human MALME-3M cells assessed as cell growth at 10^-6 M after 48 hrs by sulforhodamine B assay; settings: read-out: Activity
[10] = tested on: T47D; experiment: Growth inhibition of human T47D cells assessed as cell growth at 10^-7 M after 48 hrs by sulforhodamine B assay; settings: read-out: Activity
[11] = tested on: SN12C; experiment: Growth inhibition of human SN12C cells assessed as cell growth at 10^-4 M after 48 hrs by sulforhodamine B assay; settings: read-out: Activity
[12] = tested on: IGROV-1; experiment: Growth inhibition of human IGROV1 cells assessed as cell growth at 10^-8 M after 48 hrs by sulforhodamine B assay; settings: IGROV-1, 48 h, read-out: Activity
[13] = tested on: A498; experiment: Growth inhibition of human A498 cells after 48 hrs by sulforhodamine B assay; settings: A498, 48 h; for CC50: read-out: LC50 (the source's name); outline: as §2
[14] = tested on: SK-MEL-28; experiment: Growth inhibition of human SK-MEL-28 cells assessed as cell growth at 10^-4 M after 48 hrs by sulforhodamine B assay; settings: SK-MEL-28, 48 h, read-out: Activity
[15] = tested on: SNB-19; experiment: Growth inhibition of human SNB19 cells assessed as cell growth at 10^-6 M after 48 hrs by sulforhodamine B assay; settings: SNB-19, 48 h, read-out: Activity
[16] = tested on: HCT-116; experiment: Growth inhibition of human HCT116 cells assessed as cell growth at 10^-7 M after 48 hrs by sulforhodamine B assay; settings: HCT-116, 48 h, read-out: Activity
Outline: (§3)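 Five-dose screen at NCI. Cells in RPMI 1640 with 5% FBS and 2 mM L-glutamine, seeded at 5000–40,000 cells/well and grown 24 h at 37 °C, 5% CO2 before dosing, with time-zero plates TCA-fixed. Drug diluted from DMSO stock to 0.01, 0.1, 1, 10 and 100 µM final, 48 h. Cells fixed with cold TCA (10% final), stained with 0.4% SRB and read at 515 nm. Percent growth from Tz, control and test absorbances; GI50, TGI and LC50 from dose-response curves.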

[17] = tested on: MDA-MB-435; experiment: Growth inhibition of human MDA-MB-435 cells assessed as cell growth at 10^-5 M after 48 hrs by sulforhodamine B assay; settings: MDA-MB-435, 48 h, read-out: Activity
[18] = tested on: NCI-H23; experiment: Growth inhibition of human NCI-H23 cells after 48 hrs by sulforhodamine B assay; settings: NCI-H23, 48 h; for CC50: read-out: LC50 (the source's name)
Outline: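 Five-dose NCI 60 screen at 0.01, 0.1, 1, 10 and 100 µM, 48 h exposure after 24 h preincubation, in RPMI 1640 with 5% FBS and 2 mM glutamine. Fixed with TCA (10% final for adherent cells, 16% for suspension cells), stained with SRB, A515 read. Percent growth uses time-zero (Tz), control and treated plates. GI50, TGI and LC50 are read from the dose-response curves.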

[19] = tested on: NCI-H226; experiment: Growth inhibition of human NCI-H226 cells assessed as cell growth at 10^-6 M after 48 hrs by sulforhodamine B assay; settings: NCI-H226, 48 h, read-out: Activity
[20] = tested on: OVCAR-3; experiment: Growth inhibition of human OVCAR3 cells assessed as cell growth at 10^-4 M after 48 hrs by sulforhodamine B assay; settings: OVCAR-3, 48 h, read-out: Activity
[21] = tested on: SK-MEL-5; experiment: Growth inhibition of human SK-MEL-5 cells assessed as cell growth at 10^-8 M after 48 hrs by sulforhodamine B assay; settings: SK-MEL-5, 48 h, read-out: Activity
[22] = Growth inhibition of human HCC2998 cells assessed as cell growth at 10^-7 M after 48 hrs by sulforhodamine B assay; settings: HCC 2998, 48 h, read-out: Activity; outline: as §3
[23] = tested on: SK-MEL-5; experiment: Growth inhibition of human SK-MEL-5 cells assessed as cell growth at 10^-4 M after 48 hrs by sulforhodamine B assay; settings: SK-MEL-5, 48 h, read-out: Activity
[24] = tested on: KM12; experiment: Growth inhibition of human KM12 cells assessed as cell growth at 10^-8 M after 48 hrs by sulforhodamine B assay; settings: KM12, 48 h, read-out: Activity
[25] = tested on: UACC-62; experiment: Growth inhibition of human UACC62 cells assessed as cell growth at 10^-7 M after 48 hrs by sulforhodamine B assay; settings: UACC-62, 48 h, read-out: Activity
[26] = tested on: SF-268; experiment: Growth inhibition of human SF268 cells assessed as cell growth at 10^-7 M after 48 hrs by sulforhodamine B assay; settings: SF-268, 48 h, read-out: Activity
[27] = tested on: OVCAR-3; experiment: Growth inhibition of human OVCAR3 cells assessed as cell growth at 10^-5 M after 48 hrs by sulforhodamine B assay; settings: OVCAR-3, 48 h, read-out: Activity
[28] = tested on: SF-268; experiment: Growth inhibition of human SF268 cells assessed as cell growth at 10^-4 M after 48 hrs by sulforhodamine B assay; settings: SF-268, 48 h, read-out: Activity
[29] = tested on: KM12; experiment: Growth inhibition of human KM12 cells assessed as cell growth at 10^-6 M after 48 hrs by sulforhodamine B assay; settings: KM12, 48 h, read-out: Activity

## O=S(=O)(Nc1ccc(Cl)cc1)c1ccc2nc(-c3ccccc3)c(-c3ccccc3)nc2c1
[1]
  growth at 1 µM: 76%
[2]
  growth at 100 µM: 50%
[3]
  growth at 100 µM: 76%
[4]
  growth at 0.01 µM: 93%
[5]
  growth at 0.1 µM: 81%
[6]
  growth at 10 µM: 14%
[7]
  TGI: > 100 µM
  CC50: > 100 µM
[8]
  growth at 10 µM: -18%
[9]
  growth at 1 µM: 103%
[10]
  growth at 0.1 µM: 90%
[11]
  growth at 100 µM: 78%
[12]
  growth at 0.01 µM: 102%
[13]
  CC50: > 100 µM
[14]
  growth at 100 µM: 82%
[15]
  growth at 1 µM: 89%
[16]
  growth at 0.1 µM: 90%
[17]
  growth at 10 µM: -25%
[18]
  TGI: > 100 µM
  CC50: > 100 µM
[19]
  growth at 1 µM: 101%
[20]
  growth at 100 µM: 65%
[21]
  growth at 0.01 µM: 95%
[22]
  growth at 0.1 µM: 99%
[23]
  growth at 100 µM: 52%
[24]
  growth at 0.01 µM: 103%
[25]
  growth at 0.1 µM: 87%
[26]
  growth at 0.1 µM: 98%
[27]
  growth at 10 µM: -41%
[28]
  growth at 100 µM: 76%
[29]
  growth at 1 µM: 102%

## O=S(=O)(Nc1ccccn1)c1ccc2nc(-c3ccccc3)c(-c3ccccc3)nc2c1
[1]
  growth at 1 µM: 75%
[2]
  growth at 100 µM: 18%
[3]
  growth at 100 µM: 62%
[4]
  growth at 0.01 µM: 96%
[5]
  growth at 0.1 µM: 81%
[6]
  growth at 10 µM: -1%
[7]
  TGI: > 100 µM
  CC50: > 100 µM
[8]
  growth at 10 µM: 1%
[9]
  growth at 1 µM: 115%
[10]
  growth at 0.1 µM: 85%
[11]
  growth at 100 µM: 64%
[12]
  growth at 0.01 µM: 103%
[13]
  GI50: 1.67 µM
  CC50: > 100 µM
[14]
  growth at 100 µM: 82%
[15]
  growth at 1 µM: 87%
[16]
  growth at 0.1 µM: 87%
[17]
  growth at 10 µM: -25%
[18]
  GI50: 2.45 µM
  TGI: > 100 µM
  CC50: > 100 µM
[19]
  growth at 1 µM: 96%
[20]
  growth at 100 µM: 45%
[21]
  growth at 0.01 µM: 95%
[22]
  growth at 0.1 µM: 100%
[23]
  growth at 100 µM: 41%
[24]
  growth at 0.01 µM: 91%
[25]
  growth at 0.1 µM: 92%
[26]
  growth at 0.1 µM: 91%
[27]
  growth at 10 µM: -32%
[28]
  growth at 100 µM: 64%
[29]
  growth at 1 µM: 99%
